Measured values published in ChEMBL document CHEMBL1126701, “New mechanism-based inactivators of trypsin-like proteinases. Selective inactivation of urokinase by functionalized cyclopeptides incorporating a sulfoniomethyl-substituted m-aminobenzoic acid residue” (J Med Chem, 1993).
The source made the active and inactive calls. No cut-off for these calls is given here.

Experiments:
[1] = molecular target: Prothrombin (Homo sapiens) (UniProt P00734); test: Ratio of inactivation to apparent binding constant against thrombin;NI=no inhibition
In short: (§1)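 Thrombin (0.1 μM) preincubated with 300 μM inhibitor at pH 7.5, 25 °C. Timed aliquots assayed for residual activity with S-2238. Pseudo-first-order kobs from semilog plot of remaining activity vs time.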

[2] = molecular target: T1, Serine protease 1 (Bos taurus) (UniProt P00760); test: Inactivation constant determined against bovine trypsin
T1 sequence (whole entry): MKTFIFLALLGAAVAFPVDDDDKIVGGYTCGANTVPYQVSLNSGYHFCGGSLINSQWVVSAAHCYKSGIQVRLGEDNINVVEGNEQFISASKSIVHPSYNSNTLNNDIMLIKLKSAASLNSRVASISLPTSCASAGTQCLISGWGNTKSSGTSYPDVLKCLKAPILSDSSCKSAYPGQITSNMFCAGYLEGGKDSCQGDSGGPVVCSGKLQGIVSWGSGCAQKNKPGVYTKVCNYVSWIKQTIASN
In short: (§2)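 Pseudo-first-order inactivation at pH 7.5, 25 °C, inhibitor in excess. Two methods. Preincubation: aliquots taken over time and assayed for residual activity, kobs from semilog plots. Progress curve: continuous A405 with chromogenic substrate present, vs blank with inhibitor and substrate (trypsin 0.5 μM, BAPNA 0.3 mM, 1.5% DMSO; urokinase 31 nM, S-2444). KI and kinact from double-reciprocal (Wilkinson) fits.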

[3] = molecular target: T1, Serine protease 1 (Bos taurus); test: Ratio of inactivation to apparent binding constant against bovine trypsin; in short: as §2
Serine protease 1 = molecular target: T2, Serine protease 1 (Bos taurus, UniProt P00760); test: Apparent binding constant against bovine trypsin; in short: as §2
T2 sequence (P00760 whole entry): T1 sequence (whole entry)

[4] = molecular target: T3, Urokinase-type plasminogen activator (Homo sapiens, UniProt P00749); test: Apparent binding constant against Human urokinase; in short: as §2
[5] = molecular target: T3, Urokinase-type plasminogen activator; test: Inactivation constant determined against urokinase; in short: as §2
[6] = molecular target: T3, Urokinase-type plasminogen activator; test: Ratio of inactivation to apparent binding constant against human urokinase; in short: as §2
[7] = molecular target: Tissue-type plasminogen activator (Homo sapiens) (UniProt P00750); test: Ratio of inactivation to apparent binding constant against tissue plasminogen activator (t-PA);NI=no inhibition
Chain of Tissue-type plasminogen activator (Homo sapiens) (P00750 36-562 limits assumed): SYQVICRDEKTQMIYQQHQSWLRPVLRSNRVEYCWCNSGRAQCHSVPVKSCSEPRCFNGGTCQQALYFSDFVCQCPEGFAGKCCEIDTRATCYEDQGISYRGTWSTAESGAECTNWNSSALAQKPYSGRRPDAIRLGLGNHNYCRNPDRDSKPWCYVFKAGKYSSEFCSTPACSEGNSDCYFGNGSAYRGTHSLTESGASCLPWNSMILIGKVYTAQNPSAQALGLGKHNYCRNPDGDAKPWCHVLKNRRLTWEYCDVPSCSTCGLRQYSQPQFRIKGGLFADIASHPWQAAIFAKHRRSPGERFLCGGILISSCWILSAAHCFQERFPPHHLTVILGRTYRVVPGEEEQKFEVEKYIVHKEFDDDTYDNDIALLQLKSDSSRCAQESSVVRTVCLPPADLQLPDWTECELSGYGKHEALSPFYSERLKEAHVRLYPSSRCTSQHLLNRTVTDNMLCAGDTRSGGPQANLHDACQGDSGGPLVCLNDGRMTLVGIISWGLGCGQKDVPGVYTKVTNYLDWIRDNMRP
In short: (§3)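 t-PA (0.75 μM) preincubated with inhibitor 0.37-1 mM at pH 7.5, 25 °C. Aliquots assayed periodically for remaining amidolytic activity with p-nitroanilide substrate. kobs from semilogarithmic plots.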

[8] = molecular target: Plasminogen (Homo sapiens) (UniProt P00747); test: Ratio of inactivation to apparent binding constant against plasmin
Chain of Plasminogen (Homo sapiens) (P00747 97-580 limits assumed): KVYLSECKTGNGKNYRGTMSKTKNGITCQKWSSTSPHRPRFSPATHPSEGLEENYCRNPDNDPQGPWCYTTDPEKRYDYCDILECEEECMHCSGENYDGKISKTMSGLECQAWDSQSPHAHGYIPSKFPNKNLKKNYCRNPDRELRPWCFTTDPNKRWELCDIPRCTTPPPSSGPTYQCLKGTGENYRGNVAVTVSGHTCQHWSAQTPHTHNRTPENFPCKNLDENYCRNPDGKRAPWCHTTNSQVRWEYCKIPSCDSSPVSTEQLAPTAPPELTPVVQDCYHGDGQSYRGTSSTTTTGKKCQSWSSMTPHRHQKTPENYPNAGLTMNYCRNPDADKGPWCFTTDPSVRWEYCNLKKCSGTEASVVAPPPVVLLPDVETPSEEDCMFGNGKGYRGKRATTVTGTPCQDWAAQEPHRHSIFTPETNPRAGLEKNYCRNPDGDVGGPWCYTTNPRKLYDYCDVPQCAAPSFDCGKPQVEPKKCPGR
Chain of Plasminogen (Homo sapiens) (P00747 581-810 limits assumed): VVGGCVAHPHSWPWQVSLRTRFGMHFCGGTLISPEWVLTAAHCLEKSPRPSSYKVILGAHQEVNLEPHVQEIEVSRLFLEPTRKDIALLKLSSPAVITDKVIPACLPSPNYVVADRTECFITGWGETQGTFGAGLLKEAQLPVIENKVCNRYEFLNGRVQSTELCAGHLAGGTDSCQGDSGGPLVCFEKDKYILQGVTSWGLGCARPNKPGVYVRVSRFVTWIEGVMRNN
In short: (§4)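 Plasmin (1 μM; 0.7 μM in one series) preincubated with inhibitor 34-560 μM at pH 7.5, 25 °C. Aliquots assayed for residual activity on S-2251. kobs from semilog plots; kinact/KI from Kitz-Wilson analysis or as kobs/[I].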

[9] = molecular target: T1, Serine protease 1 (Bos taurus)
[10] = molecular target: T3, Urokinase-type plasminogen activator
[11] = molecular target: Plasminogen (Homo sapiens) (UniProt P00747); test: Ratio of inactivation to apparent binding constant against plasmin;NI=no inhibition; in short: as §4
[12] = molecular target: Prothrombin (Homo sapiens) (UniProt P00734); test: Ratio of inactivation to apparent binding constant against thrombin; in short: as §1
[13] = molecular target: T1, Serine protease 1 (Bos taurus); test: Ratio of inactivation to apparent binding constant against bovine trypsin;NI=no inhibition
[14] = molecular target: T3, Urokinase-type plasminogen activator; test: Ratio of inactivation to apparent binding constant against human urokinase; NI=no inhibition
[15] = molecular target: Tissue-type plasminogen activator (Homo sapiens) (UniProt P00750); test: Ratio of inactivation to apparent binding constant against tissue plasminogen activator (t-PA); in short: as §3
[16] = molecular target: T1, Serine protease 1 (Bos taurus); test: Ratio of inactivation to apparent binding constant against bovine trypsin (obtained as k obs/[I] at low inhibitor concentration)
In short: (§5)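 For weak inactivation, kinact/KI taken as kobs/[I] at low inhibitor concentration. Preincubation at pH 7.5, 25 °C: trypsin 4.5 μM or urokinase 55 μM with excess inhibitor. Aliquots diluted (or filtered at 4 °C) and assayed for residual activity on BAPNA or S-2444. kobs by least squares of semilog remaining activity vs time.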

[17] = molecular target: T3, Urokinase-type plasminogen activator; test: Ratio of inactivation to apparent binding constant against human urokinase (obtained as k obs/[I] at low inhibitor concentration); in short: as §5
Trypsin (Sus scrofa) [18] = molecular target: Trypsin (Sus scrofa) (UniProt P00761); test: Inactivation constant determined against porcine trypsin
Chain of Trypsin (Sus scrofa) (P00761 whole entry, looked up): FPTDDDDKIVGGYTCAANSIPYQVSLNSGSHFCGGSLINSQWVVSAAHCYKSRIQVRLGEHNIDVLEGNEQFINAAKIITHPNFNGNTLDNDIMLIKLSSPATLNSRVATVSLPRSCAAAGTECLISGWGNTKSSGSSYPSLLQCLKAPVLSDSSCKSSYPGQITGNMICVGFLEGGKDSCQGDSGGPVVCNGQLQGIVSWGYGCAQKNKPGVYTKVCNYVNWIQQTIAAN

Trypsin (Sus scrofa) [19] = molecular target: Trypsin (Sus scrofa) (UniProt P00761); test: Ratio of inactivation to apparent binding constant against porcine trypsin

| SMILES | Ratio [1] | K inact [2] [s⁻¹] | Ratio [3] [M⁻¹ s⁻¹] | Ki (Serine protease 1) [µM] | Ki [4] [µM] | K inact [5] [s⁻¹] | Ratio [6] [M⁻¹ s⁻¹] | Ratio [7] | Ratio [8] | Ratio [11] | Ratio [13] | other results |
| --- | --- | --- | --- | --- | --- | --- | --- | --- | --- | --- | --- | --- |
| C[S+](Cc1ccc2cc1C(=O)NCC(=O)NC(CCCCN)C(=O)N2)c1ccccc1 (stereo unspecified) | inactive | 0.0075 | 860 | 8.7 | 500 | 0.077 | 154 | inactive | 75 M⁻¹ s⁻¹ |  |  |  |
| C[S+](Cc1ccc2cc1C(=O)NCC(=O)NC(CCCN=C(N)N)C(=O)N2)c1ccccc1 (stereo unspecified) | 12 M⁻¹ s⁻¹ |  | 916 | 12 | 9 |  | 2330 | 1 M⁻¹ s⁻¹ | 40 M⁻¹ s⁻¹ |  |  | kinact [9]: 0.011 s⁻¹; kinact [10]: 0.021 s⁻¹ |
| NCCCCC1NC(=O)CNC(=O)c2cc(ccc2CBr)NC1=O (stereo unspecified) | inactive | 0.02 | 250 | 80 |  |  |  | inactive |  | inactive |  |  |
| N=C(N)NCCCC1NC(=O)CNC(=O)c2cc(CBr)ccc2NC1=O (stereo unspecified) |  |  |  |  |  |  |  |  | No inactivation |  | 5 M⁻¹ s⁻¹ | Ratio [12]: No inactivation; Ratio [14]: 14 M⁻¹ s⁻¹; Ratio [15]: No inactivation |
| C[S+](C)Cc1ccc2cc1C(=O)NCC(=O)NC(CCCN=C(N)N)C(=O)N2 (stereo unspecified) | inactive |  | 1 |  | 41 | 0.014 | 341 | inactive |  | inactive |  |  |
| C[S+](Cc1ccc2c(c1)C(=O)NCC(=O)NC(CCCCN)C(=O)N2)c1ccccc1 (stereo unspecified) | inactive |  |  |  |  |  | 25 | inactive |  | inactive | inactive |  |
| C[S+](Cc1ccc2c(c1)C(=O)NCC(=O)NC(CCCN=C(N)N)C(=O)N2)c1ccccc1 (stereo unspecified) | inactive |  |  |  |  |  |  | inactive |  | inactive |  | Ratio [16]: 50 M⁻¹ s⁻¹; Ratio [17]: 14 M⁻¹ s⁻¹ |
| C[S+](C)Cc1ccc2cc1C(=O)NCC(=O)NC(CCCCN)C(=O)N2 (stereo unspecified) | inactive |  |  |  |  |  |  | inactive |  | inactive | inactive |  |
| NCCCCC1NC(=O)CNC(=O)c2cc(CBr)ccc2NC1=O (stereo unspecified) | inactive |  |  |  |  |  |  | inactive |  | inactive | inactive | Ratio [14]: inactive |
| N=C(N)NCCCC1NC(=O)CNC(=O)c2cc(ccc2CBr)NC1=O (stereo unspecified) | inactive | 0.031 | 560 | 55 | 92 | 0.017 | 185 | inactive | 2 M⁻¹ s⁻¹ |  |  | K inact (Trypsin (Sus scrofa) [18]): 0.041 s⁻¹; Ratio (Trypsin (Sus scrofa) [19]): 2050 M⁻¹ s⁻¹ |
